Here are results for 2 compounds from ChEMBL document CHEMBL5352430, “Multi-parameter optimization: Development of a morpholin-3-one derivative with an improved kinetic profile for imaging monoacylglycerol lipase in the brain” (Eur J Med Chem, 2022).

Data set [1] can be described thus: Drug uptake in mouse brain assessed as standardized uptake value measured after 2 mins. The format is ADME, tissue-based. The settings on record: in vivo. The essentials: (§1)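 Mouse dynamic PET. Tracer at 6.33–14.42 nmol/kg given by tail-vein injection; 60 min scan started 1 min later. Data expressed as SUV, i.e. decay-corrected regional radioactivity normalized to injected dose and body weight. Blocking: MAGLi432 at 5 mg/kg in DMSO/Tween80/saline 1/1/8, injected 5 min before tracer.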

The nature of data set [2]: Drug uptake in rat brain hippocampus. The format is ADME, tissue-based. As to conditions: in vitro; call rule not given here.
Data set [3] can be described thus: Lipophilicity, logD of the compound at pH 7.4 by shake flask assay. The format is physicochemical. As to conditions: buffer.
Data set [4] in a line: Drug uptake in MAGL knock out mouse. The settings on record: in vivo. The format is ADME. The essentials: as §1
Data set [5] is described as follows: Drug uptake in wild type mouse after 20 mins. The format is ADME. As to conditions: in vivo. The essentials: as §1
Data set [6] is described as follows: Drug uptake in rat brain thalamus. The format is ADME, tissue-based. As to conditions: in vitro.
Data set [7] in a line: Drug uptake in rat brain cerebellum. As to conditions: in vitro. The format is ADME, tissue-based.
Data set [8] can be described thus: Drug uptake in Mdrla/b-Bcrp KO mouse pretreated with MAGLi432. The format is ADME. The settings on record: in vivo. The essentials: as §1
The nature of data set [9]: Drug uptake in rat brain in presence of SAR127303. As to conditions: in vitro. The format is ADME, tissue-based.
Data set [10] in a line: Drug uptake in rat brain in presence of PF-06795071. The format is ADME, tissue-based. As to conditions: in vitro.
Data set [11] is described as follows: Drug uptake in Mdrla/b-Bcrp KO mouse. The format is ADME. The settings on record: in vivo. The method, boiled down:
as §1

Data set [12] in a line: Drug uptake in rat brain striatum. The format is ADME, tissue-based. The settings on record: in vitro.
A short description of data set [13]: Drug uptake in rat brain cortex. The format is ADME, tissue-based. The settings on record: in vitro.
A short description of data set [14]: Drug uptake in rat brainstem. The format is ADME, tissue-based. The settings on record: in vitro.
A short description of data set [15]: Drug uptake in mouse brain assessed as maximum standardized uptake value measured after 60 mins. As to conditions: in vivo, 1 h. The format is ADME, tissue-based. The essentials: as §1

Structures are written as SMILES.

For `O=C1CO[C@H]2CCN([11C](=O)N3CC(OCc4ccc(C(F)(F)F)cc4Cl)C3)C[C@H]2N1`, in data set [1], the SUV worked out at 0.72.
With `O=C1CO[C@H]2CCN([11C](=O)N3CC(CCc4c(F)cccc4C(F)(F)F)C3)C[C@H]2N1`, the Drug uptake entry in data set [2] was “Active”; in [4], “Not Active”; in data set [5] it was “Active”; in data set [6], “Active”; in [7], “Active”; in [8] it was “Not Active”. For the same compound, the Drug uptake result in data set [9] is reported as “Not Active”; in data set [10], “Not Active”; in [11] it was “Active”; in data set [12], “Active”; in data set [13], “Active”; in [14], “Not Active”. The same compound came in with a logD in data set [3] of 2.65. Besides, in data set [1], the SUV was determined as 1.67. In data set [15], the SUVmax amounted to 0.4.
